Bioassay records as filed in PubChem.
SENP8 block-1 – SENP8 protease inhibition; Q96LD8; purified SENP8, Z-RLRGG-aminoluciferin cleavage, luminescence; inhibition, % at 10 µM; 1.2% of 330,000 active; AID 2540; in the data active means inhibition above about 50%
Target sequence (Q96LD8 whole entry, looked up): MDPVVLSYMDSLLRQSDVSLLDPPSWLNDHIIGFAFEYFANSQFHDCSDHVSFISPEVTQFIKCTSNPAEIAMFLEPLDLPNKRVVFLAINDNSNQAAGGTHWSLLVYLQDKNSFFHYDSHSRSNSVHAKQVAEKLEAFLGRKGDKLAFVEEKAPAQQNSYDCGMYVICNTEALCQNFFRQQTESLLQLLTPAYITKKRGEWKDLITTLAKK
SENP1 FRET inh – blocks the human SENP1 SUMO protease catalytic domain; Q9P0U3; recombinant SENP1 catalytic domain, CyPet-SUMO1-YPet FRET cleavage; inhibition, % at 10 µM; 0.21% of 360,000 active; AID 624204;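 active means inhibition at least 30% at 10 µM, raw YFP signal under a set limit, fluorescence ratio 0.5 to 1.5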;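 further: 0% = enzyme with DMSO and 100% = no enzyme wells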
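Assay system: hSENP1 catalytic domain, recombinant. Amount: SENP1 enzyme, 20 pM final. Schedule: 50 min reaction, RT, dark. Technique: FRET, CFP and YFP emission. Control set: no-enzyme wells low, DMSO-plus-enzyme wells high control.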
SENP8 block-2 – blocks human SENP8 cleavage of Nedd8 substrate; Q96LD8; recombinant SENP8, Nedd8 substrate fluorescence; inhibition, % at 20 µM; 0.64% of 360,000 active; in the data active means inhibition mostly above about 40%, no sharp cut-off; inactive means mostly below about 27%
SENP6 block – blocks the human protease SENP6; Q9GZR1; Recombinant SENP6 catalytic domain, aminoluciferin luminescence; inhibition, % at 10 µM; 1.8% of 330,000 active;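 active means inhibition above about 50% at the single tested dose, limit read from the data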;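 further: plate controls were DMSO wells with enzyme for no effect and DMSO wells lacking enzyme for full effect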
SENP7 block – inhibitors of human SENP7 protease | 1.5% of 330,000 active | AID 434973 | recombinant SENP7, Z-RLRGG-aminoluciferin luminescence, 40 min | Q9BQF6 | inhibition, % at 5 µM;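 active means inhibition above about 50% at the single test dose, limit read from the data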;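 further: plate controls were DMSO with enzyme for no effect and no enzyme buffer wells for full effect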
SENP8 confirm – confirmation of human SENP8 protease inhibitors; 40% of 6,200 active; Recombinant SENP8, Z-RLRGG-aminoluciferin luminescence, 60 min; shares compounds with SENP7 block; inhibition, % at 12.5 µM; AID 488912;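 active means mean inhibition across replicates above about 50%, limit read from the data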
SENP6 confirm – confirmation of human SENP6 protease inhibitors. inhibition, % at 12.5 µM. AID 488915. recombinant SENP6, Z-RLRGG-aminoluciferin luminescence. shares compounds with SENP7 block. 58% of 6,200 active
SENP7 confirm – confirmation of human SENP7 protease inhibitors; AID 488917; 69% of 6,200 active; inhibition, % at 12.5 µM; shares compounds with SENP7 block; recombinant SENP7, Z-RLRGG-aminoluciferin luminescence, 40 min
Casp3 SENP sel – inhibits human caspase-3 in SENP selectivity test | AID 488918 | shares compounds with SENP7 block | purified caspase-3, Z-DEVD-aminoluciferin luminescence, 60 min | inhibition, % at 12.5 µM | 60% of 6,200 active;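 active means mean inhibition above about 50%, limit read from the data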;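 further: plate controls were enzyme with DMSO for no effect and wells without caspase-3 for full effect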
Target sequence (P42574 28-227 limits assumed): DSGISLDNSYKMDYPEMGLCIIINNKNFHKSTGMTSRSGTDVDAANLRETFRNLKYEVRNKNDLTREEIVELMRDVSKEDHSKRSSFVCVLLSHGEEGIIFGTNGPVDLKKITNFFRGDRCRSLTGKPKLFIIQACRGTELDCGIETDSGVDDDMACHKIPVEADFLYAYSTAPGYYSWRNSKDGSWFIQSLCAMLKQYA
SENP luc ctr – interferes with luciferase luminescence in SENP counter-screen | 39% of 6,200 active | Pre-incubated SENP8/Z-RLRGG-aminoluciferin, luciferase luminescence interference | inhibition, % at 12.5 µM | AID 488919 | shares compounds with SENP7 block;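 active means mean inhibition above about 50% when retested at one dose, limit read from the data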;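 further: plate controls were DMSO wells with completed reaction for no effect and substrate without enzyme for full effect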
* = called active by the depositor; i = inactive; / = no result given. Most compounds without a hit are left out; they make up all but 2.5% or so of the library.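 How the source made its calls, unless noted: active means mean inhibition above about 50% in the one-dose retest (limit read from the data); inactive means the rest.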

SMILES	SENP8 block-1	SENP1 FRET inh	SENP8 block-2	SENP6 block	SENP7 block	SENP8 confirm	SENP6 confirm	SENP7 confirm	Casp3 SENP sel	SENP luc ctr
CCOC(=O)c1cnc(SCC(=O)c2ccccc2)nc1N	56.4*	-0.8	12.4	81.5*	78.4*	13.8	23.0	27.5	25.8	31.1
COC(=O)c1ccc(COc2ccc3c4c(c(=O)oc3c2)CCC4)o1	70.3*	-8.6	-126.4	77.5*	57.7*	13.6	17.2	3.1	1.4	-5.4
CC1=NN(C(N)=S)C(=O)C1N=Nc1ccccc1 (centres undefined)	59.0*	4.3	22.8	71.9*	52.8*	18.9	54.8*	14.4	35.3	0.4
CC[C@H](C)C(C(=O)N1CCN(C(=O)OC(C)(C)C)CC1)n1cc(C(CC(C)C)NC(=O)OC(C)(C)C)nn1 (some centres undefined)	-8.3	2.7	1.7	-1.2	-5.6	/	/	/	/	/
O=c1[nH]c(Nc2ccccc2Cl)cc2ccccc12	95.9*	-70.0	-491.7	99.4*	92.4*	57.0*	86.3*	68.6*	26.8	-1.9
O=C(Nc1nnc(SCc2ccccc2)s1)c1cccs1	69.1*	0.0	-196.9	86.4*	52.7*	-4.4	24.8	36.1	29.7	6.4
CCC1OC(C)Cc2[nH][nH]c(=O)c21 (centres undefined)	/	1.8	19.4	/	/	/	/	/	/	/
Cc1c(Cl)cccc1NC(=O)C1COc2ccccc2O1 (centres undefined)	3.7	0.7	21.1	-7.9	-0.9	/	/	/	/	/
CC1CCc2c(sc(NC(=O)c3cccs3)c2C(=O)O)C1 (centres undefined)	76.3*	2.2	-28.3	88.4*	-3.9	85.6*	86.2*	91.9*	65.5*	86.1*
O=C(Nc1ccccc1Cl)C(=O)c1cn(CC(=O)N2CCOCC2)c2ccccc12	30.5	-0.4	-22.8	43.5	74.2*	17.2	15.8	23.7	18.0	7.3
CCOc1ccc2nc(NC(=O)c3ccoc3C)sc2c1	98.1*	-5.5	-158.4	95.5*	99.8*	99.1*	100.2*	102.8*	98.6*	80.7*
CSc1ccccc1NC(=O)C1(C)CCN1C(=O)Cc1ccc(-c2ccccc2)cc1 (centres undefined)	/	1.6	34.5	/	/	/	/	/	/	/
COc1ccc(CCN(C)CC(=O)Nc2cc(C)nc3ccccc23)cc1OC	-7.9	-0.7	13.7	-26.6	13.2	/	/	/	/	/
Cc1ccc(/C=N/Nc2ccc(C(=O)O)cc2)s1	96.7*	-38.2	-166.7	94.5*	-6.9	52.1*	101.4*	104.1*	99.1*	100.1*
CCOC(=O)c1ccc2nc(NC(=O)c3ccco3)sc2c1	85.4*	-149.2	i	93.3*	89.8*	6.1	45.7	77.9*	51.4*	12.3
O=C1N=c2ccccc2=C1c1sc(NS(=O)(=O)Cc2ccccc2)nc1O	40.3	-6.2	33.3	87.9*	69.1*	77.9*	72.9*	92.4*	38.9	38.5
Cc1cc[n+](C2=C([O-])c3ccccc3C(=O)/C2=N\S(=O)(=O)c2cccs2)cc1C	39.0	0.9	28.6	59.7*	16.4	18.5	30.4	11.2	0.8	3.3
COc1ccc(C/C(N)=N/O)cc1	-5.9	0.5	8.4	-21.7	-1.1	/	/	/	/	/
COc1cc(Nc2ncnc(N)n2)cc(OC)c1OC	3.1	0.6	11.9	-21.2	4.6	/	/	/	/	/
Oc1ccc(Br)cc1CNc1cnc2ccccc2c1	-6.2	-10.0	-329.6	5.9	-7.4	/	/	/	/	/
CCN(C(=O)Cn1nc(C)c([N+](=O)[O-])c1C)c1c(N)n(Cc2ccccc2)c(=O)[nH]c1=O	-14.9	-0.3	-0.5	-8.7	9.7	/	/	/	/	/
COc1ccc([C@H]2C[C@H](O)[C@@H](n3cc(-c4ccc(F)cc4)nn3)CN2Cc2cccs2)cc1	/	0.4	-1.2	/	/	/	/	/	/	/
CCC(C)c1ccc(NC(=S)N2CCN(S(C)(=O)=O)CC2)cc1 (centres undefined)	-4.4	3.9	1.3	-15.6	-1.6	/	/	/	/	/
